This note sets out measurements from ChEMBL document CHEMBL1142288, “Synthesis and biological evaluation of pyrroloiminoquinone derivatives” (Bioorg Med Chem, 2008).

In test [1] the test system is NCI-H460. Description: Antiproliferative activity against human NCI-H460 cells after 72 hrs. As to conditions: NCI-H460, 72 h.
The subject of test [2] is HL-60. Description: Antiproliferative activity against human HL60 cells after 72 hrs by trypan blue test. The test is classed as functional, cell-based. As to conditions: HL-60, 72 h. The procedure, abridged: (§1)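 HeLa (Ham's F-12, 10% heat-inactivated FCS) or HL-60 (RPMI 1640, 15% heat-inactivated FCS), both with penicillin/streptomycin/amphotericin; 4 · 10⁴ cells/well seeded in duplicate, 72 h drug exposure. Viability by Trypan blue; IC50 = concentration giving 50% reduction in cell number versus untreated controls.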

The test system of test [3] is HeLa. Nature of the test: Antiproliferative activity against human HeLa cells after 72 hrs by trypan blue test. The test is classed as functional, cell-based. The procedure, abridged: as §1
The species entered for test [4] is Homo sapiens. Nature of the test: Inhibition of human recombinant topoisomerase 2 assessed as relaxation of supercoiled pBR322 plasmid DNA at 10 to 50 uM.
Test [5] has as its system HeLa. Nature of the test: Induction of apoptosis in human HeLa cells assessed as DNA fragmentation at 100 uM after 24 hrs. The test is classed as functional, cell-based. The procedure, abridged:
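HeLa cells (5 · 10⁵) incubated 24 h at 37 °C, medium replaced, test agent added; solvent-only controls. After 24 h, DNA extracted, dissolved in TE (10 mM Tris pH 8, 1 mM EDTA), run on 1% agarose, ethidium bromide-stained and imaged under UV; cisplatin as positive control.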

The species entered for test [6] is Homo sapiens. Description: Inhibition of human recombinant topoisomerase 2 assessed as relaxation of supercoiled pBR322 plasmid DNA at 50 uM.

As usually defined, the pIC50 is the negative decadic logarithm of the IC50, by convention in mol/L. High values mean a low IC50, low ones a high IC50.

Molecules are shown by their SMILES. pIC50: −log10 of the molar value. Calls of active or inactive are those of the source. The rule behind the calls is not given here.

As to `COc1cc2c3c(cn(C)c3c1OC)CCN2`, in test [1], the negative-log IC50 (pIC50) was less than 4.22.
For `Cn1cc2c3c1C(=O)C1=C(NCCS1)C3=NCC2`, the pIC50 was 5.57 in test [2], 5.72 in test [3] and 6.02 in test [1]. Further, the result in test [4] was Active.
In test [1], `COc1cccc2c1C(=O)c1c(O)c3c(c(O)c1C2=O)C[C@@](O)(C(=O)CO)C[C@@H]3O[C@H]1C[C@H](N)[C@H](O)[C@H](C)O1` [DOXORUBICIN] showed a pIC50 of 7.55.
For `COc1cc2c3c(c1OC)N(C=O)C(OC)C3CCN2C=O` (stereo not drawn), the pIC50 in test [2] was less than 4.70; in test [3], less than 4.70; in test [1], 5.11.
`Cn1cc2c3c1C(=O)C(NCCc1ccc(O)cc1)=CC3=NCC2` [MAKALUVAMINE K]: the negative-log IC50 (pIC50) is 5.16 in test [2], 5.31 in test [3] and 4.97 in test [1]. In addition, the outcome in test [5] was Active.
In the case of `COc1cc2c3c(cn(C)c3c1OC)CCN2C=O`, in test [1], the pIC50 is less than 4.22.
The compound `C[C@H](NC1=CC2=NCCc3cn(C)c(c32)C1=O)c1ccccc1` showed a pIC50 in test [1] of 4.64.
On the same count and under the same terms, under `COc1ccc2[nH]cc(CCNC3=CC4=NCCc5cn(C)c(c54)C3=O)c2c1` stands 5.06.
`Cn1cc2c3c1C(=O)C1=C(C3=NCC2)C2(C=CC(=O)C=C2)CCN1`: the negative logarithm of the IC50 (pIC50) in test [2] is 5.51; in test [3], 5.26; in test [1], 5.21. Also, in test [5], the outcome was Active.
Regarding `COc1cc2c3c(cn(C=O)c3c1OC)CCN2C=O`, in test [1], the negative logarithm of the IC50 (pIC50) is less than 4.22.
Consider `COc1cc(NS(C)(=O)=O)ccc1Nc1c2ccccc2nc2ccccc12` [AMSACRINE], for which the pIC50 was 8.29 in test [2] and 7.92 in test [3].
With `Cn1cc2c3c1C(=O)C(NCCc1c[nH]c4ccccc14)=CC3=NCC2`, the pIC50 in test [2] was 5.11; in test [3], 5.39; in test [1], 5.67. Further, the outcome in test [6] and in test [5] was Active.
Consider `COC1=CC2=NCCc3cn(C)c(c32)C1=O`, for which the pIC50 in test [2] was less than 4.70; in test [3], less than 4.70; in test [1] it was 5.05.
Compound `Cn1cc2c3c1C(=O)C(NCc1ccccc1)=CC3=NCC2` had a pIC50 in test [1] of less than 4.40.
The same measure, in the same setting: the same measure for `COc1cc2c3c(c[nH]c3c1OC)CCN2C=O`: less than 4.22.
As for `Cn1cc2c3c1C(=O)C(NCCc1c[nH]c4ccc(F)cc14)=CC3=NCC2`, the results for the negative-log IC50 (pIC50) in test [2], in test [3] and in test [1] were less than 4.70, less than 4.70 and 5.26, respectively.
Consider `COc1ccc(CCNC2=CC3=NCCc4cn(C)c(c43)C2=O)cc1`, for which the negative logarithm of the IC50 (pIC50) in test [1] is less than 4.40.
On the same count and under the same terms, under `Cn1cc2c3c1C(=O)C(NCCc1c[nH]c4ccc(O)cc14)=CC3=NCC2` stands less than 4.40.
